Series [1] can be described thus: Drug metabolism in bile duct-cannulated Sprague-Dawley rat urine assessed as BMS-572273 metabolite level at 30 mg/kg, po after 12 hrs by LC-MS/MS analysis. The arrangement: dose 30 mg/kg, route oral. As to conditions: in vivo. It is filed as ADME, organism-based. In short, it runs like this: (§1)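 Male bile-duct-cannulated Sprague-Dawley rats (n=3), fasted overnight, received 30 mg/kg by gavage in 0.5% methylcellulose. Urine and bile were collected 0-12 h and pooled by equal percentage weight across animals, then centrifuged. Supernatants were profiled by LC/MS/MS. Bile was also treated with β-glucuronidase in pH 4.8 acetate buffer, 37°C, 16 h.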

The nature of series [2]: Drug metabolism in bile duct-cannulated Sprague-Dawley rat bile assessed as DPH-123554 metabolite level at 30 mg/kg, po after 12 hrs by LC-MS/MS analysis. As to conditions: in vivo. Format: ADME, organism-based. Also noted: dose 30 mg/kg, route oral. The essentials:
as §1

Series [3] is described as follows: Drug metabolism in rat hepatocytes assessed as at 25 uM after 3 hrs by HPLC analysis.
Series [4] has as its system Serum. The experiment in a line: Metabolic stability in human serum after 3 hrs by equilibrium dialysis. It is filed as ADME, cell-free. In short, it runs like this: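 Stability assessed in the serum samples from the equilibrium-dialysis setup: compound at final 12.8, 25.6 and 38.5 µM, dialysed against 134 mM phosphate buffer, pH 7.4, at 37°C with rotation at 20 rpm. Samples monitored for degradants over the 3-h incubation.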
(In general: In equilibrium dialysis free small molecules cross a membrane that holds back macromolecules.)

A short description of series [5]: AUC (infinity) in beagle dog at 1 mg/kg, iv. Format: ADME, organism-based, Canis lupus familiaris. Also noted: time infinity, dose 1 mg/kg, route intravenous. As to conditions: plasma. In short, it runs like this:
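Male beagle dogs (n=3, 10.1-12.7 kg) in a one-way IV/PO crossover with one-week washout, fasted ~15 h pre-dose and 4 h post-dose. Dosing was 1 mg/kg IV bolus into the saphenous vein in DMA:propylene glycol:water (1:7:2), or 5 mg/kg gavage in 0.5% methylcellulose. Blood was sampled 0-96 h. Plasma was assayed by LC/MS/MS (LLOQ 1.00 ng/ml) with noncompartmental analysis; Cmax was observed directly.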

In series [6] the test system is Canis familiaris. Nature of the series: Terminal volume of distribution in beagle dog at 1 mg/kg, iv. It is filed as ADME, organism-based, Canis lupus familiaris. The settings on record: in vivo. The arrangement: dose 1 mg/kg, route intravenous. In short, it runs like this: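 Male beagles (n=3, 10.1-12.7 kg), fasted ~15 h pre- and 4 h post-dose, given a 1 mg/kg IV bolus via saphenous vein catheter in N,N-dimethylacetamide:propylene glycol:water (1:7:2). Plasma drawn 0-96 h and assayed by LC/MS/MS. Noncompartmental analysis; Vz = CLp (dose/AUC(INF)) divided by elimination rate constant.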

Series [7] in a line: Drug metabolism in beagle dog hepatocytes assessed as 7-hydroxycoumarin formation at 25 uM after 3 hrs by HPLC analysis. Format: ADME, cell-based, Canis lupus familiaris, Hepatocyte.
Series [8] can be described thus: Drug metabolism in rat hepatocytes assessed as 7-hydroxycoumarin formation at 25 uM after 3 hrs by HPLC analysis. Format: ADME, cell-based, Hepatocyte.
The nature of series [9]: Drug metabolism in beagle dog hepatocytes assessed as decrease of compound level at 25 uM after 3 hrs by HPLC analysis. As to conditions: read-out: Drug metabolism. It is filed as ADME, cell-based, Canis lupus familiaris, Hepatocyte. In short, it runs like this:
(§2)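 Mouse, rat, dog, monkey and human hepatocytes (trypan blue viability checked) at 1.0×10^6 cells/ml in Krebs-Henseleit buffer were incubated with 25 µM compound, in duplicate. Conditions were 37°C, 95/5 O2/CO2, orbital shaking, 3 h. 7-Ethoxycoumarin and 7-hydroxycoumarin (100 µM) served as positive controls, with a cell-free negative control. Reactions were quenched with ice-cold acetonitrile, then sonicated and centrifuged; supernatants were analysed by LC/MS/MS.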

Series [10] can be described thus: Cmax in chimpanzee at 1 mg/kg, po. Format: ADME, organism-based, Pan troglodytes. Also noted: dose 1 mg/kg, route oral. The settings on record: in vivo. The essentials: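 Two fasted male chimpanzees (58, 72 kg) received 1 mg/kg orally as a suspension in 0.5% methylcellulose/orange drink with 1% Tween 80 (1:1). Blood was sampled 0-96 h post-dose. Plasma was assayed by validated LC/MS/MS (LLOQ 1.00 ng/ml). Noncompartmental analysis gave AUC(INF) by the mixed log-linear trapezoidal method, with Cmax observed directly; values are mean (min, max).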

Series [11] addresses T1, Corticotropin-releasing factor-binding protein (Homo sapiens, UniProt P24387).
T1 sequence (P24387 whole entry): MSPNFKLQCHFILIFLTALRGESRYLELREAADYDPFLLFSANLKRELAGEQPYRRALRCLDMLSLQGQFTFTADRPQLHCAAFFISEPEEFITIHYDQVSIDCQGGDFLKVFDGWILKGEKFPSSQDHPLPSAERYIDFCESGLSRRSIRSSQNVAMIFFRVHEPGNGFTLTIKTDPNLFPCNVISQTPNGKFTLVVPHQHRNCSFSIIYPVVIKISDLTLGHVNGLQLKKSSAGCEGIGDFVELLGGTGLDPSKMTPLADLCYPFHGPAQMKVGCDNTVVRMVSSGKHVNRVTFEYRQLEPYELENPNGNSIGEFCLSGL
Nature of the series: Binding affinity to CRF-binding protein (unknown origin).

Series [12] is described as follows: Oral bioavailability in beagle dog at 5 mg/kg. It is filed as ADME, organism-based, Canis lupus familiaris. As to conditions: in vivo. In short, it runs like this: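 Male beagle dogs (n=3), one-way IV/PO crossover with a one-week washout, fasted about 15 h before and 4 h after dosing. IV dose of 1 mg/kg as a saphenous bolus in N,N-dimethylacetamide:propylene glycol:water (1:7:2); PO dose of 5 mg/kg by gavage in 0.5% methylcellulose. Plasma sampled 0–96 h and assayed by LC/MS/MS (LLOQ 1.00 ng/ml). Noncompartmental analysis; CL = dose/AUC(INF) after IV; F from dose-normalized AUC ratio.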

The nature of series [13]: Protein binding in dog serum after 3 hrs by equilibrium dialysis. It is filed as ADME, cell-free, Canis lupus familiaris. The settings on record: read-out: PB (converted). The essentials: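 Equilibrium dialysis of serum spiked to final 12.8, 25.6 and 38.5 µM against 134 mM phosphate buffer, pH 7.4, through a 10,000 Da cutoff membrane. Cells rotated at 20 rpm, 37°C, 3 h. Percent unbound taken as buffer concentration divided by serum concentration.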

Series [14] is described as follows: Drug metabolism in cynomolgus monkey cryopreserved hepatocytes assessed as decrease of compound level at 25 uM after 3 hrs by HPLC analysis. It is filed as ADME, cell-based, Macaca fascicularis, Hepatocyte. The settings on record: read-out: Drug metabolism. The essentials:
as §2

Series [15] can be described thus: Drug metabolism in beagle dog hepatocytes assessed as […] at 25 uM after 3 hrs by HPLC analysis. It is filed as ADME, cell-based, Canis lupus familiaris, Hepatocyte.
Series [16] in a line: Tmax in chimpanzee at 1 mg/kg, po. It is filed as ADME, organism-based, Pan troglodytes. As to conditions: in vivo. The arrangement: dose 1 mg/kg, route oral. In short, it runs like this:
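Two male chimpanzees (58 and 72 kg), fasted overnight, dosed orally at 1 mg/kg as a suspension in 0.5% aqueous methylcellulose/Tang orange juice with 1% Tween 80 (1:1). Plasma sampled 0-96 h, parent measured by validated LC/MS/MS. Tmax taken from observed data by noncompartmental analysis; reported as median (min, max).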

The nature of series [17]: Drug metabolism in mouse hepatocytes assessed as 7-hydroxycoumarin formation at 25 uM after 3 hrs by HPLC analysis. Format: ADME, cell-based, Hepatocyte.
A short description of series [18]: AUC (infinity) in Sprague-Dawley rat at 1 mg/kg, iv. It is filed as ADME, organism-based. The arrangement: time infinity, dose 1 mg/kg, route intravenous. The settings on record: plasma. In short, it runs like this: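 Male Sprague-Dawley rats (n=3 per route, 0.34-0.35 kg, cannulated), fasted ~18 h pre-dose and 4 h post-dose. Dosing was 1 mg/kg IV bolus in 20% ethanol/saline via the jugular cannula, or 5 mg/kg oral gavage in 0.5% aqueous methylcellulose. Jugular blood was sampled 0-96 h. Plasma was assayed by validated LC/MS/MS (LLOQ 1.00 ng/ml), and AUC(INF) was derived by noncompartmental mixed log-linear trapezoidal analysis.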

The nature of series [19]: Drug metabolism in rat hepatocytes assessed as decrease of compound level at 25 uM after 3 hrs by HPLC analysis. It is filed as ADME, cell-based, Hepatocyte. As to conditions: read-out: Drug metabolism.

The results in this text go back to ChEMBL document CHEMBL3526146, “In vitro and in vivo metabolism and pharmacokinetics of BMS-562086, a potent and orally bioavailable corticotropin-releasing factor-1 receptor antagonist” (Drug Metab Dispos, 2012).

Structures are written as SMILES.

Regarding `COc1ccc(-c2c(C)nn3c(O)nc(C)nc23)c(C)n1`, the Drug metabolism entry in series [1] is listed as “metabolite_detected”.
`CC[C@@H](C)Nc1nc(C)nc2c(-c3ccc(O)nc3C)c(C)nn12`: the Drug metabolism result in series [2] was “metabolite_detected”.
Take `CC[C@@H](C)Nc1nc(C)nc2c(-c3ccc(OC)nc3C)c(C)nn12` [PEXACERFONT]: the Drug metabolism entry in [3], in series [7], in [8], in [15] and in series [17] was “metabolite_detected” throughout. For the same compound, the Stability entry in series [4] is recorded as “Stable”. Moreover, the area under the curve AUC(0-inf) (as a rule, the area under the concentration-time curve extrapolated to infinity) in series [5] was 4.3 µM·h; in series [18] it was 2.9 µM·h. Also, the volume of distribution (Vz) (in general, a proportionality between amount in the body and measured concentration, not a real space) in series [6] amounted to 28.2 L/kg. Further, the metabolised at 3 h, 25 µM in series [9] is 61%; in series [14] it was 83%; in series [19] it was 68%. The peak level in series [10] (Cmax) was 1070 nM. The IC50 (in general, the point on the concentration scale where inhibition reaches its midpoint) in [11] is > 1 µM. Further, the bioavailability (in general, the share of a dose that reaches the circulation, judged against a reference dose that is usually intravenous) in series [12] is 58.8%. Further, the fraction unbound at 3 h in series [13] is 0.048. Further, the Tmax (in general, the time at which the peak concentration occurs) in series [16] was determined as 2 h.
